What was measured:
[1] = Oral bioavailability in Beagle dog at 3 mg/kg by LC-MS/MS analysis; format: ADME, organism-based, Canis lupus familiaris; conditions: in vivo
[2] = Fraction unbound in rat plasma at 1 uM by equilibrium dialysis; format: ADME, cell-free
Summary of the method: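 Rapid equilibrium dialysis of fresh rat, dog or human plasma at a compound concentration of 1.0 µM. Unbound fraction reported as a percentage.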

[3] = Metabolic stability in rat hepatocytes after 30 mins by LC-MS/MS analysis; format: ADME, cell-based, Hepatocyte; conditions: read-out: Stability
[4] = molecular target: T1, Cytochrome P450 1A2 (Homo sapiens, UniProt P05177); experiment: Inhibition of CYP1A2 (unknown origin); format: ADME
T1 sequence (P05177 whole entry): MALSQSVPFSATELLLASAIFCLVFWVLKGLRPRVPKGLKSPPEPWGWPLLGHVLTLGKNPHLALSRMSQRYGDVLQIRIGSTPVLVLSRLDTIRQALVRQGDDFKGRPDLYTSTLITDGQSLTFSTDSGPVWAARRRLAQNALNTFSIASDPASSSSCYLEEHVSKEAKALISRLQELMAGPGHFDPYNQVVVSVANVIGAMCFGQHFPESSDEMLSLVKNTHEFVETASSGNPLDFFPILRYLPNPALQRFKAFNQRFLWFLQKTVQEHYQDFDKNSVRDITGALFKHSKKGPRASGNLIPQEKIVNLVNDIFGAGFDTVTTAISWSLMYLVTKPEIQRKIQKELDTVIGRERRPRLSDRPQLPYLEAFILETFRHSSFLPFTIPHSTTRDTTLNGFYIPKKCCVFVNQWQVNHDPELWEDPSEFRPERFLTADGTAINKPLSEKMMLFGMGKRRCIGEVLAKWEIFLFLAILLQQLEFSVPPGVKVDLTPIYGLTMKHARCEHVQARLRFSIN

[5] = molecular target: Cytochrome P450 2C19 (Homo sapiens, UniProt P33261); experiment: Inhibition of CYP2C19 (unknown origin); format: ADME
[6] = molecular target: Cytochrome P450 3A4 (Homo sapiens, UniProt P08684); experiment: Inhibition of CYP3A4 in human liver microsomes using midazolam as substrate after 2 mins by LC-MS/MS analysis; format: ADME
[7] = test system: Rattus norvegicus; experiment: In vivo receptor occupancy at histamine 3 receptor in po dosed Wistar rat frontal cortex after 1 to 24 hrs by LC-MS/MS analysis; format: functional
[8] = Toxicity in dog assessed as effect on blood pressure at 10 to 25 mg/kg, po; format: organism-based, Canis lupus familiaris; conditions: in vivo
Summary of the method: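 Male dogs received oral doses of 10, 18 and 25 mg/kg. Body weight, body temperature, blood pressure, heart rate and ECG were monitored.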

[9] = Mutagenicity in Salmonella typhimurium TA98 in absence of metabolic activation by Ames test; format: toxicity; conditions: salmonella enterica subsp. enterica serovar typhimurium
[10] = test system: CHO-K1; experiment: Cytotoxicity in CHOK1 cells up to 300 uM incubated for 24 hrs by MTT assay; format: cell-based, Cricetulus griseus; conditions: chinese hamster, cho-k1, 24 h
[11] = Mutagenicity in Salmonella typhimurium TA1535 in presence of metabolic activation by Ames test; format: toxicity; conditions: salmonella enterica subsp. enterica serovar typhimurium
[12] = test system: Bone marrow cell; experiment: Clastogenic activity in micronucleus of mouse bone marrow cells; format: toxicity, cell-based

Sequence of Cytochrome P450 3A4 (P08684 whole entry): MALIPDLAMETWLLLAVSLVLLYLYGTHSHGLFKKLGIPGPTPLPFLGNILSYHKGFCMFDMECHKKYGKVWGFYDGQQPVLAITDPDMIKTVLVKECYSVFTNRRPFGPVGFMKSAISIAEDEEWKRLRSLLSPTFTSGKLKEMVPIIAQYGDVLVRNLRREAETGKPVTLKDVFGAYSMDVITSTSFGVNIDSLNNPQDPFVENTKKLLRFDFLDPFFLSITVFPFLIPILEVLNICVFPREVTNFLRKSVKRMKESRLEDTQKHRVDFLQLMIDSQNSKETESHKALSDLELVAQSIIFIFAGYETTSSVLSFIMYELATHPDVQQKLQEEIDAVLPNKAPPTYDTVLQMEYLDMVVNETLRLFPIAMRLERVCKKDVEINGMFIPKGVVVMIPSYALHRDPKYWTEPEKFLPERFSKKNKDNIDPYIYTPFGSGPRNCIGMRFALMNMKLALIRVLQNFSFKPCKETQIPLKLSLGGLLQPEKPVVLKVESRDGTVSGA
Sequence of Cytochrome P450 2C19 (P33261 whole entry): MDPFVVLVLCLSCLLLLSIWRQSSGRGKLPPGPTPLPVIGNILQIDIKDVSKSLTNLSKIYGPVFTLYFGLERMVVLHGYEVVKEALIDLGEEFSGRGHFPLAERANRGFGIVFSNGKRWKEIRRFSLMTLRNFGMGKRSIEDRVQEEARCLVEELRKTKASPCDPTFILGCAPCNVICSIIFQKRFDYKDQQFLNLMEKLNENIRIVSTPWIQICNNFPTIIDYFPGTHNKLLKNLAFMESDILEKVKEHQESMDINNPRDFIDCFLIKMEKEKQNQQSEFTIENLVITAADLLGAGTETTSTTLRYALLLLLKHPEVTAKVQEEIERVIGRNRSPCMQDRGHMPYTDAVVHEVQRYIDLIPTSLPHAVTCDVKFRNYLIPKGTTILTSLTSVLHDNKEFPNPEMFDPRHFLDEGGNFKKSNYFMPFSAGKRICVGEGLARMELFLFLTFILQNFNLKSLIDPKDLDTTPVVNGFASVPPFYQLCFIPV

Structure (SMILES): Cl.Cl.O=C(CN1CCOCC1)Nc1ccc(OC2CCN(C3CCC3)CC2)cc1
- bioavailability [1]: 83%
- fraction unbound at 1 µM [2]: 0.37
- remaining at 0.5 h [3]: 37%
- IC50 [4]: > 45 µM
- IC50 [5]: > 45 µM
- IC50 [6]: > 45 µM
- ED50 [7]: 0.24 mg/kg
- ED80 [7]: 3.05 mg/kg
- Occ [7]: Dose-dependent effect
- Activity [8]: Non-Toxic
- Activity [9]: Non-Toxic
- Activity [10]: Non-Toxic
- Activity [11]: Non-Toxic
- Activity [12]: Non-Toxic

From ChEMBL document CHEMBL4368912, “Discovery and Development of N-[4-(1-Cyclobutylpiperidin-4-yloxy)phenyl]-2-(morpholin-4-yl)acetamide Dihydrochloride (SUVN-G3031): A Novel, Potent, Selective, and Orally Active Histamine H3 Receptor Inverse Agonist with Robust Wake-Promoting Activity” (J Med Chem, 2019)
